Sampled rows, rich in hits. Any-hit rate of the full collection: about 3.8%.
KCNQ1 pot – human KCNQ1 channel potentiation or activation; CHO-K1 KCNQ1, thallium flux FluxOR fluorescence; hits give high values; B-score at 10 µM; 0.35% of 310,000 active; AID 2648;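 active means fluorescence ratio B-score, a plate-corrected score, at least three library SD, with initial intensity B-score within 5 SD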
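assay system = KCNQ1-transfected CHO-K1 cells | medium = assay buffer with matched DMSO | probe or stimulus = depolarizing K+/Tl+ stimulus, K2SO4 and Tl2SO4 each 12.5 mM in 5x stock | dosing = single dose | incubation = dye 90 min, compound 20 min, room temperature | detection = kinetic FluxOR fluorescence, 10 s baseline plus 110 s post-stimulus | evaluation = ratio B score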
KCNK9 block – inhibitors of human KCNK9 two-pore domain potassium channel; Q9NPC2; HEK293 KCNK9, FluxOR thallium flux fluorescence; hits give low values; B-score at 10 µM; 1.2% of 310,000 active;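 active means ratio B-score over 3 SD below the library mean, with starting fluorescence within 5 SD of its mean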;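 further: negative B-score means less thallium flux so channel inhibition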
Kir21 inh – inhibitors of mouse Kir2.1 inward-rectifier potassium channel | HEK293-Kir2.1, FluxOR thallium flux fluorescence; hits give low values | AID 1672 | 0.85% of 310,000 active | P35561 | B-score at 10 µM;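 active means fluorescence ratio B-score at or below minus 3 SD of library scores, with starting-brightness B-score within 2 SD, cut at about -4.2 in these data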;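 further: channel flux triggered by added potassium and thallium sulfate stimulus; B-score of peak minus minimum fluorescence over baseline after thallium stimulus; more negative B-score means stronger Kir2.1 block with less thallium influx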
KCNQ1 block – human KCNQ1 channel inhibition; 1.3% of 310,000 active; P51787; AID 2642; B-score at 10 µM; CHO-K1 KCNQ1, FluxOR thallium flux fluorescence; hits give high values;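 active means compounds whose thallium flux B-score, printed positive for inhibition, exceeds three library SD while starting fluorescence stays within three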;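 further: channel opened by potassium depolarization with thallium stimulus after 20 min compound exposure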
KCNK3 block – human KCNK3 channel inhibition, primary screen | AID 602410 | B-score at 10 µM | CHO-KCNK3 thallium flux, FluxOR fluorescence; hits give low values | 0.84% of 340,000 active | O14649;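 active means B-score under library mean minus 4 SD, starting fluorescence ratio at most library mean plus 5 SD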;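 further: more negative B-score means stronger inhibition of thallium flux through KCNK3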
Target sequence (O14649 whole entry, looked up): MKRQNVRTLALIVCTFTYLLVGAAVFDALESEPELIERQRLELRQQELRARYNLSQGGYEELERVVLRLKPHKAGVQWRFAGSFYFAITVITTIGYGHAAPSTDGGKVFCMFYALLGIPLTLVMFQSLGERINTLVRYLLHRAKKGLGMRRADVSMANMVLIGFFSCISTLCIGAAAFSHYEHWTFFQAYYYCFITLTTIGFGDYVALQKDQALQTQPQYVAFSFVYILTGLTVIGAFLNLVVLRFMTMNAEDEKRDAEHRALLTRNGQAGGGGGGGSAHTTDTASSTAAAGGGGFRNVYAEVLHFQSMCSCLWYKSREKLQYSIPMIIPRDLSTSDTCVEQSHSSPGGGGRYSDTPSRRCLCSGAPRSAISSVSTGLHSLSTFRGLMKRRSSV
hERG protect – hERG (human) protection from proarrhythmic block; 0.51% of 310,000 active; activation (rescue from dofetilide block), less the hit threshold, % at 10 µM; CHO-hERG, FluxOR thallium flux, dofetilide IC70 present; Q12809;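 active means activation above the mean of controls blocked by dofetilide plus 5 SD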;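 further: thallium influx through hERG after potassium depolarization seen as dye fluorescence rise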
Active calls of the source: *; i = inactive; / = not tested or not shown.

SMILES | KCNQ1 pot | KCNK9 block | Kir21 inh | KCNQ1 block | KCNK3 block | hERG protect
COc1ccc(CCC(C)NCc2ccc(F)cc2)cc1 (stereo not given) | i | i | -6.1* | i | i | -5.9
COc1ccc(-n2c(SCC(=O)Nc3cccc(S(N)(=O)=O)c3)nc3ccccc3c2=O)cc1OC | i | i | 1.15 | i | i | -7.0
CCN(Cc1ccccc1)C(c1ccc(C)cc1)c1nnnn1C(C)(C)C (stereo not given) | i | -7.75* | -1.5 | i | i | -6.4
CN(C)c1ccc(/C=C/c2cc[n+]([O-])cc2)cc1 | i | i | -10.7 | i | / | -38.0
Cc1nnc(SCC(=O)NC2CCCCCC2)n1C(C)C | i | i | 1.91 | i | i | -4.8
Cc1ccc(NC(=O)c2ccccc2)cc1 | i | i | 0.1 | i | i | -13.0
C=CCNC(=S)Nc1sc2c(c1C(=O)OCC)CC(C)(CC)OC2 (stereo not given) | 22* | i | 0.56 | i | i | 9.4*
O=[N+]([O-])c1ccc(N(c2ccccc2)c2ccccc2)cc1 | i | i | 0.49 | 9* | i | -25.5
COc1ccc2ccccc2c1CNC(C)CCc1ccccc1 (stereo not given) | i | i | -7.74* | i | i | -7.5
N#Cc1ccsc1NC(=O)C1=COCCO1 | / | / | / | / | i | /
NC(=O)c1c(NC(=O)CN2CCN(S(=O)(=O)c3ccccc3)CC2)sc2c1CCC2 | i | i | 1.26 | i | i | -6.3
COc1ccc2nc(N3C(=O)/C(=C/c4ccccc4)NC3=S)sc2c1 | 62* | i | 0.8 | i | i | 62.8*
COc1ccc(Cl)cc1S(=O)(=O)N1CCN(C)CC1 | i | i | -1.7 | i | i | -6.9
CC(C)(C)C(=O)N1CCCC1C(=O)O (stereo not given) | i | i | 1.07 | i | i | 4.9*
CCn1nc(NS(=O)(=O)c2ccc(NC(C)=O)cc2)c2cc3cc(C)ccc3nc21 | i | i | -0.51 | i | i | -9.5
Cc1ccc(-n2c(C)cc(C3=NNC(=NC4CC4)SC3)c2C)cc1C | i | i | -2.07 | 7* | i | -23.5
C1CCN(CCCNC2C3CC4CC(C3)CC2C4)C1 (stereo not given) | i | i | -10.6* | i | i | -9.0
CCCCNC(=O)c1ccc(NC(=O)C2CCCO2)cc1 (stereo not given) | i | i | -0.27 | i | i | 40.2*
OC(CNCc1ccccc1)(c1ccccc1)c1ccccc1 | i | i | -4.59* | i | i | -10.5
O=C1OC(c2ccccc2)(c2cc(Br)ccc2O)c2ccccc21 (stereo not given) | / | / | / | / | -9.83* | /
CCN(CC)CCN1C(=O)C(=O)/C(=C(/O)c2ccc(S(=O)(=O)N3CCOCC3)cc2)C1c1ccc(C(C)C)cc1 (stereo not given) | i | i | -0.52 | i | i | -7.9
O=C(COC(=O)CC(c1ccccc1)c1ccccc1)NCc1ccccc1 | i | i | -5.81* | i | i | -10.6
O=C(CN1C(=O)NC2(CCCC2)C1=O)OCC(=O)c1cccc(Cl)c1 | / | / | / | / | i | /
CCCn1c(SCC(=O)c2c(C)[nH]c(C)c2C(=O)OCC)nc2ccccc21 | i | i | -4.27* | i | i | -15.8
Cc1ccc(Cn2c(O)c(N=NC(=S)Nc3ccccc3F)c3cc(S(=O)(=O)N4CCOCC4)ccc32)cc1 | i | i | -0.33 | i | i | 5.7*
Oc1c(N=NC(=S)Nc2ccccc2F)c2ccccc2n1Cc1ccc(Cl)cc1 | 8* | i | 0.25 | i | i | 25.0*
CCN(Cc1ccccc1)S(=O)(=O)c1c(C)[nH]c(C)c1C(=O)N1CCCCC1 | i | i | 2.56 | i | i | -10.4
C#CCN1Cc2ccccc2Oc2cc(Br)ccc2S1(=O)=O | / | / | / | / | i | /
COc1cc(CNCCO)cc(Cl)c1OCc1ccccc1Cl | i | i | -7.03* | i | i | -15.8
Cc1ccc(S(=O)(=O)c2cn(C)c3cc(N4CCOCC4)c(F)cc3c2=O)cc1 | i | i | 2.41 | i | i | -5.4

Source: PubChem
